ChEMBL document CHEMBL4808182, “Discovery of the Soluble Guanylate Cyclase Activator Runcaciguat (BAY 1101042)” (J Med Chem, 2021)
Each block holds one compound with its values, some of them ahead of it.

Experiments:
[1] = target: T1, Guanylate cyclase soluble subunit alpha-1 (Rattus norvegicus) (UniProt P19686); experiment: Activation of recombinant rat sGC alpha1 subunit expressed in CHO cells assessed as induction of [32P-cGMP] formation using alpha-[32P-GTP] as substrate measured after 6 mins by luminescence assay; type: cell-based; conditions: filed as activator
T1 sequence (whole entry): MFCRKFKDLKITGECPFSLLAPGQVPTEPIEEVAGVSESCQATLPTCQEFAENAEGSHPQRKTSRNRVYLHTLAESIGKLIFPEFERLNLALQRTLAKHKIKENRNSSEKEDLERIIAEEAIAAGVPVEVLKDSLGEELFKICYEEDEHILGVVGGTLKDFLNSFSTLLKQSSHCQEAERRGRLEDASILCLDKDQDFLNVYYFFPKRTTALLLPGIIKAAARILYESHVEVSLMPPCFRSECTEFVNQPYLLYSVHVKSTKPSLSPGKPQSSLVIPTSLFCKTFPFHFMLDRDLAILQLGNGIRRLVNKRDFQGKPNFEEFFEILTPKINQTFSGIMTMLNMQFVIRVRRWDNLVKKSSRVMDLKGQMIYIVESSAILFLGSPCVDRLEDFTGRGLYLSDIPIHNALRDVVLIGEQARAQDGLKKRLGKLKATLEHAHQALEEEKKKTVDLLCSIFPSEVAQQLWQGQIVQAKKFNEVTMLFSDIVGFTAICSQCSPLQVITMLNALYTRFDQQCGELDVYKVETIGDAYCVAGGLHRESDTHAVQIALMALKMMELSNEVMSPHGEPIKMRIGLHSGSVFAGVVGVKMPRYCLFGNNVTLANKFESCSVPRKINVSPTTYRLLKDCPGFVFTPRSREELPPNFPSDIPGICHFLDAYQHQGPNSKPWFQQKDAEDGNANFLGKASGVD

[2] = Plasma clearance in iv dosed Beagle dog measured up to 24 hrs by LC-MS analysis; type: ADME, organism-based, Canis lupus familiaris
[3] = Plasma clearance in iv dosed cynomolgus monkey measured up to 24 hrs by LC-MS analysis; type: ADME, organism-based, Macaca fascicularis
[4] = Clearance in Wistar rat at 0.3 mg/kg, iv measured up to 24 hrs by LC-MS analysis; type: ADME, organism-based; conditions: in vivo
How it was run: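 Rats dosed iv at 0.3 mg/kg; blood clearance determined.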

[5] = target: T1, Guanylate cyclase soluble subunit alpha-1 (Rattus norvegicus); experiment: Activation of recombinant rat sGC alpha1 subunit expressed in CHO cells assessed as induction of [32P-cGMP] formation by measuring efficacy using alpha-[32P-GTP] as substrate measured after 6 mins by luminescence assay relative to control; type: cell-based
[6] = Induction of CYP3A4 in human hepatocytes using phenacetin as substrate incubated for 60 mins by LC-MS/MS analysis; conditions: 1 h
[7] = Activation of recombinant rat sGC expressed in CHO cells by luminescence assay; type: cell-based
How it was run: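 Stable CHO reporter cell line overexpressing rat sGC; cGMP formation read as luminescence. EC50 from concentration–response. MEC taken as lowest concentration giving at least threefold increase in basal luminescence.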

Cytochrome P450 1A2 = target: T2, Cytochrome P450 1A2 (Homo sapiens, UniProt P05177); experiment: Induction of CYP1A2 in human hepatocytes at > 10000 ng/ml using phenacetin as substrate incubated for 60 mins by LC-MS/MS analysis; type: ADME, cell-based, Hepatocyte; conditions: 1 h
T2 sequence (P05177 whole entry): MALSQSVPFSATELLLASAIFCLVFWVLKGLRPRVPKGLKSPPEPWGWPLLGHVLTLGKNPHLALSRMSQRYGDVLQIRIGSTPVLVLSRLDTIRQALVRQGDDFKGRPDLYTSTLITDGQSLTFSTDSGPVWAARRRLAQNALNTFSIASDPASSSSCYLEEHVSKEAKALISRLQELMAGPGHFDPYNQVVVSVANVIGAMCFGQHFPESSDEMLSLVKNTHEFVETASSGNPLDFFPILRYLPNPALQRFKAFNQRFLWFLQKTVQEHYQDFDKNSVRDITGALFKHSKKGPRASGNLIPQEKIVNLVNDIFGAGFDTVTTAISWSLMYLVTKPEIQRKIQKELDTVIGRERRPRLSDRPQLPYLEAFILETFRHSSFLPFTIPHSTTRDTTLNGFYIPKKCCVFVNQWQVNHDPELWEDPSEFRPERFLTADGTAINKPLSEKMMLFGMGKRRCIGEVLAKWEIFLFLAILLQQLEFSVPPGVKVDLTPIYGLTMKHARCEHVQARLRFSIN

Cytochrome P450 3A4 = Cytochrome P450 3A4 (Homo sapiens, UniProt P08684); experiment: Induction of CYP3A4 in human hepatocytes at > 10000 ng/ml using phenacetin as substrate incubated for 60 mins by LC-MS/MS analysis; type: ADME, cell-based, Hepatocyte; conditions: 1 h
[8] = Oral bioavailability in Wistar rat measured up to 24 hrs by LC-MS analysis; type: ADME, organism-based; conditions: in vivo
[9] = Half life in iv dosed Wistar rat measured up to 24 hrs by LC-MS analysis; type: ADME, organism-based; conditions: in vivo
[10] = Volume of distribution at steady state in iv dosed Wistar rat measured up to 24 hrs by LC-MS analysis; type: ADME, organism-based; conditions: in vivo, read-out: Vdss
How it was run: (§1)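 Three animals per species and strain received an intravenous dose. Steady-state volume of distribution (L/kg) was derived from the blood concentration–time profile, alongside blood clearance and terminal half-life.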

[11] = Volume of distribution at steady state in iv dosed Beagle dog measured up to 24 hrs by LC-MS analysis; type: ADME, organism-based, Canis lupus familiaris; conditions: in vivo, read-out: Vdss; how it was run: as §1
[12] = Oral bioavailability in Beagle dog measured up to 24 hrs by LC-MS analysis; type: ADME, organism-based, Canis lupus familiaris; conditions: in vivo
[13] = Half life in iv dosed Beagle dog measured up to 24 hrs by LC-MS analysis; type: ADME, organism-based, Canis lupus familiaris; conditions: in vivo

Chain of Cytochrome P450 3A4 (P08684 whole entry): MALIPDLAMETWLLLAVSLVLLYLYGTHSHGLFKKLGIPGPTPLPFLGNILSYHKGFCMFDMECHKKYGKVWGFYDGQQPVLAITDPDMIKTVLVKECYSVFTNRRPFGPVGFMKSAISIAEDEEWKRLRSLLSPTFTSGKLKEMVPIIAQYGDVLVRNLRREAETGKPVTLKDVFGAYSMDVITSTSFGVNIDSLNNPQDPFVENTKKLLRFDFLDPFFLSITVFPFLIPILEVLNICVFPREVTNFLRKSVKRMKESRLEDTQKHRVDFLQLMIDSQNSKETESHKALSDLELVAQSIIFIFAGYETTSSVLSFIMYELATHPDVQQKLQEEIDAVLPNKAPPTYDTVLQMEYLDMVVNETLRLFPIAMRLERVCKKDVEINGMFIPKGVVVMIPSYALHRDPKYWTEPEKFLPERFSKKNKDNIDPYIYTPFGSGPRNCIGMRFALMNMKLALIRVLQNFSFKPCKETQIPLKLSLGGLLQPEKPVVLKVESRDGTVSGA

SMILES: Cc1ccc(=O)n(Cc2ccc(C(C(=O)Nc3cccc(CCC(=O)O)c3C)C3CCCC3)cc2)n1 (racemic)
MEC [1]: 30 nM

SMILES: Cc1c(CCC(=O)O)cccc1C(=O)NC(c1ccc(CN2N=C(c3ccccc3)OCC2=O)cc1)C1CCCC1 (centres undefined)
MEC [1]: 3000 nM

SMILES: Cc1c(CCC(=O)O)cccc1NC(=O)[C@H](c1ccc(Cn2nc(-c3ccccc3)ccc2=O)cc1)C1CCCC1
MEC [1]: 1 nM

SMILES: CCN(C)C(C(=O)Nc1cccc(CCC(=O)O)c1C)c1ccc(CN2N=C(c3ccccc3)OCC2=O)cc1 (centres undefined)
MEC [1]: 300 nM

SMILES: CC[C@H](C)[C@H](C(=O)Nc1cccc(CCC(=O)O)c1C)N1CCC(CN2N=C(c3ccccc3)OCC2=O)CC1
MEC [1]: 7 nM

SMILES: O=C(NCCCCC1(C(=O)O)CC1)[C@H](c1ccc(CN2N=C(c3ccccc3)OCC2=O)cc1)C1CCCC1
clearance [2]: 30 mL/min/kg | clearance [3]: 23.3 mL/min/kg | clearance [4]: 5.17 mL/min/kg | MEC [1]: 10 nM

SMILES: O=C(O)c1ccc(CNC(=O)C(c2ccc(CN3N=C(c4ccccc4)OCC3=O)cc2)C2CCCC2)cc1 (racemic)
MEC [1]: 10 nM

SMILES: O=C(O)CCc1cccc(NC(=O)[C@H](c2ccc(CN3N=C(c4ccccc4)OCC3=O)cc2)C2CCCC2)c1
clearance [2]: 2.67 mL/min/kg | clearance [3]: 14.3 mL/min/kg | clearance [4]: 64.2 mL/min/kg | Activity (Cytochrome P450 1A2): Not Active | MEC [1]: 10 nM | Activity (Cytochrome P450 3A4): Not Active

SMILES: Cc1c(CCC(=O)O)cccc1NC(=O)C(c1ccc(CN2CCOC(c3ccccc3)=N2)cc1)C1CCCC1 (racemic)
MEC [1]: 1000 nM

SMILES: CC(C)(CCCCNC(=O)[C@H](c1ccc(CN2N=C(c3ccccc3)OCC2=O)cc1)C1CCCC1)C(=O)O
MEC [1]: 100 nM

The next lines start with the values.

clearance [2]: 23.3 mL/min/kg | clearance [3]: 16.7 mL/min/kg | clearance [4]: 27 mL/min/kg | MEC [1]: 3 nM
SMILES: C[C@H]([C@H](C(=O)Nc1cccc(CCC(=O)O)c1)c1ccc(CN2N=C(c3ccccc3)OCC2=O)cc1)C(F)(F)F

MEC [1]: 30 nM
SMILES: Cc1c(CCC(=O)O)cccc1NC(=O)[C@H](c1ccc(CN2N=C(c3ccccc3)OCC2=O)cc1)C(C)C

Efficacy [5]: 34% | MEC [1]: 0.3 nM
SMILES: C[C@H]([C@H](C(=O)Nc1cc(CC2(C(=O)O)CC2)ccc1F)c1ccc(Cl)cc1)C(F)(F)F

MEC [1]: 3 nM
SMILES: Cc1c(CCC(=O)O)cccc1NC(=O)[C@H](c1ccc(CN2N=C(c3ccccc3)OCC2=O)cc1)[C@@H](C)C(F)(F)F

Efficacy ([5]; filed as activator): 58% | MEC [1]: 6.5 nM
SMILES: CC(C)C(CC(=O)O)c1ccc(Cl)c(NC(=O)[C@H](c2ccc(Cl)cc2)[C@@H](C)C(F)(F)F)c1 (stereo in doubt; 44a) [listing 1 of 2 here]

Efficacy [5]: 1.2% | MEC [1]: 300 nM
SMILES: C[C@H]([C@H](C(=O)Nc1ccc(Cl)c(CC2(C(=O)O)CC2)c1)c1ccc(Cl)cc1)C(F)(F)F

Efficacy ([5]; filed as activator): 47% | MEC [1]: 3 nM
SMILES: CC(C)C(CC(=O)O)c1ccc(Cl)c(NC(=O)[C@H](c2ccc(Cl)cc2)[C@@H](C)C(F)(F)F)c1 (stereo in doubt; 44b)

Efficacy ([5]; filed as activator): 43% | MEC [1]: 10 nM | Activity [6]: 31 nM | EC50 ([7]; CHO): 111 nM
SMILES: CCc1ccc([C@@H](C(=O)Nc2cc(C3(CC(=O)O)CC3)ccc2F)[C@@H](C)C(F)(F)F)cc1

Activity [6]: 10 nM | EC50 ([7]; cho): 28 nM
SMILES: CC(C)C(CC(=O)O)c1ccc(Cl)c(NC(=O)[C@H](c2ccc(Cl)cc2)[C@@H](C)C(F)(F)F)c1 (stereo in doubt; 44a) [listing 2 of 2 here]

bioavailability [8]: 84% | half-life [9]: 4.3 h | Efficacy ([5]; filed as activator): 63% | clearance [2]: 25 mL/min/kg | clearance [3]: 4 mL/min/kg | clearance [4]: 7.67 mL/min/kg | Vd [10]: 1.5 L/kg | MEC [1]: 0.3 nM | Vd [11]: 3 L/kg | bioavailability [12]: 57% | half-life [13]: 11 h
SMILES: C[C@H]([C@H](C(=O)Nc1cc(CC2(C(=O)O)CC2)ccc1Cl)c1ccc(Cl)cc1)C(F)(F)F
